Results as given in ChEMBL document CHEMBL5030548, “Blockade of GRTH/DDX25 Phosphorylation by Cyclic Peptides Provides an Avenue for Developing a Nonhormonal Male Contraceptive” (J Med Chem, 2021).
Activity calls are given as the source filed them. The rule behind the calls is not given here. Where a SMILES comes first, the peptide text is derived from it. [ ]: non-standard residue; d: D form. The star is where a group is joined. FITC = O=C1OC2(c3ccc(O)cc3Oc3cc(O)ccc32)c2ccc(NC(=S)*)cc21; 2Nal = N[C@@H](Cc1ccc2ccccc2c1)C(=O)O; AEEA = NCCOCCOCC(=O)O

Tests used:
[1] = Drug uptake in cytoplasm of African green monkey COS-1 cells assessed as compound accumulation in cytoplasm at 20 uM incubated for 4 hrs in presence of FITC-labelled peptide by DAPI staining based inverted phase contrast fluorescence microscope analysis; type: ADME, subcellular; conditions: chlorocebus aethiops, cos-1, 4 h
Summary of the method: (§1)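 Stable GRTH-expressing COS-1 cells grown overnight on coverslips, then given 20 μM FITC-tagged peptide for 4 h. After PBS wash they were fixed in 50% then 100% methanol, 1 min each, and mounted with DAPI. Green signal in cytoplasm and nucleus was viewed by inverted fluorescence microscopy.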

[2] = Drug uptake in nucleus of African green monkey COS-1 cells assessed as compound accumulation in nucleus at 20 uM incubated for 4 hrs in presence of FITC-labelled peptide by DAPI staining based inverted phase contrast fluorescence microscope analysis; type: ADME, subcellular; conditions: chlorocebus aethiops, cos-1, 4 h; summary of the method: as §1
Mus musculus [3] = organism: Mus musculus; experiment: Inhibition of GRTH phosphorylation in mouse seminiferous tubule of testis assessed as reduction in pGRTH protein level at 100 uM measured after 16 hrs by western blot analysis; type: tissue-based
Summary of the method: (§2)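 Seminiferous tubules from adult mice (90 days old) in medium 199, 4 h, then 100 μM peptide for 16 h. Lysates were blotted with phospho-specific GRTH antibody. pGRTH band normalized to β-actin and compared with untreated tubules; n = 3.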

COS-1 [4] = experiment: Inhibition of GRTH phosphorylation (unknown origin) expressed in COS-1 cells assessed as reduction in pGRTH protein level at 5 to 100 uM measured after 16 hrs by western blot analysis; type: cell-based; conditions: Homo sapiens, dose 5-100 µM
Summary of the method: (§3)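 COS-1 cells stably expressing human GRTH-V5-His at ~90% confluence. Peptides dissolved in water and given at 5, 20, 60 or 100 μM for 16 h, or at 100 μM for 4, 8, 16 or 24 h. 30 μg protein per sample was blotted with a rabbit phospho-T239-specific GRTH antibody. 61 kDa pGRTH band normalized to β-actin; three independent experiments; ANOVA with Tukey test.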

[5] = Drug uptake in mouse seminiferous tubule of testis at 100 uM incubated for 16 hrs by immunofluorescence microscopic analysis; type: ADME, tissue-based; conditions: in vitro
Summary of the method: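 Seminiferous tubules from decapsulated testes of 90-day-old mice were segmented and placed in medium 199. After 4 h, 100 μM FITC-tagged peptide was added for 16 h. Tubules were PBS-washed, mounted with antifade and imaged by fluorescence microscopy.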

COS-1 [6] = experiment: Binding affinity to GRTH (unknown origin) expressed in COS-1 cell lysate assessed as thermostabilization of protein at 40 uM incubated for 16 hrs followed by heating at 40 to 70 degree C for 3 mins by CETSA based western blot analysis; type: subcellular; conditions: Homo sapiens
Summary of the method: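 Lysate of COS-1 cells stably carrying human GRTH-V5-His, made with protease/phosphatase inhibitor and cleared by centrifugation, then diluted in lysis buffer. Peptide added to 40 μM and rotated 16 h at 4 °C. Aliquots were heated 3 min at 40–70 °C and cooled 3 min at room temperature, then spun. Soluble non-phospho GRTH was read by western blot; 40 °C sample served as reference; n = 3.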

COS-1 [7] = experiment: Binding affinity to mCherry labelled GRTH (unknown origin) expressed in COS-1 cells assessed as increase in fluorescence intensity of donor peptide FITC in bleached region at 15 uM followed by acceptor photobleaching measured after 16 hrs by inverted microscope based live cell imaging analysis; conditions: Homo sapiens
Summary of the method: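 COS-1 cells carrying an mCherry-human GRTH fusion, in glass-bottom dishes, exposed to 15 μM FITC-labelled peptide for 16 h, then imaged live. mCherry was excited at 561 nm and FITC at 488 nm (emission 500–550 nm). ROIs were bleached in the acceptor channel at 514 nm, 100% power, 10 iterations. FRET efficiency E% = 100 × (FITC postbleach − FITC prebleach)/FITC postbleach.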

COS-1 [8] = experiment: Inhibition of PKA-induced GRTH phosphorylation (unknown origin) expressed in COS-1 cells at 100 uM stimulated with PKA for 24 hrs followed by peptide addition and incubated overnight by Western blot analysis; type: cell-based; conditions: Homo sapiens
Summary of the method: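 Stable GRTH COS-1 cells at 0.3 × 10^6/well were transfected with PKAα catalytic subunit plasmid (3 μg/well), or with empty plasmid, and grown 24 h. Peptide was then added at 100 μM overnight at 37 °C. pGRTH was detected by western blot with phospho-specific antibody (1:1000) and normalized to β-actin; three experiments.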

COS-1 [9] = experiment: Cytotoxicity against African green monkey COS-1 cell assessed as reduction in cell viability incubated for 24 hrs by CellTiter 96 non-radioactive cell proliferation assay; type: cell-based; conditions: Chlorocebus aethiops, COS-1, 24 h
Summary of the method: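 COS-1 cells stably expressing human GRTH, seeded at 0.01 × 10^6/well and left 16 h. Peptides at 10, 50, 100, 250 and 500 μM for 24 h at 37 °C with 5% CO2. Tetrazolium dye was then added for 4 h, reaction stopped, absorbance read at 570 nm. Viability taken as % of control OD; IC50 by linear regression of dose–response.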

COS-1 [10] = experiment: Inhibition of GRTH phosphorylation (unknown origin) expressed in COS-1 cells assessed as reduction in pGRTH protein level measured after 16 hrs by western blot analysis; type: cell-based; conditions: Homo sapiens; summary of the method: as §3
COS-1 [11] = experiment: Inhibition of GRTH phosphorylation (unknown origin) expressed in COS-1 cells assessed as reduction in pGRTH protein level at 100 uM measured after 16 to 24 hrs by western blot analysis; type: cell-based; conditions: Homo sapiens, time 16-24 hrs; summary of the method: as §3
COS-1 [12] = experiment: Inhibition of GRTH phosphorylation (unknown origin) expressed in COS-1 cells assessed as reduction in pGRTH protein level at 100 uM measured after 24 hrs by western blot analysis; type: cell-based; conditions: Homo sapiens; summary of the method: as §3
COS-1 [13] = experiment: Inhibition of GRTH phosphorylation (unknown origin) expressed in COS-1 cells assessed as reduction in pGRTH protein level at 100 uM measured after 8 to 16 hrs by western blot analysis; type: cell-based; conditions: Homo sapiens, time 8-16 hrs; summary of the method: as §3
Mus musculus [14] = organism: Mus musculus; experiment: Inhibition of GRTH phosphorylation in mouse seminiferous tubule of testis assessed as reduction in pGRTH protein level at 100 uM measured after 16 hrs by western blot analysis relative to control; type: tissue-based; summary of the method: as §2

Row | Structure (SMILES) | Drug uptake [1] | Drug uptake [2] | Drug uptake [5] | Activity (COS-1 [6]) | inhibition (Mus musculus [3]) | inhibition (COS-1 [4]) | Activity (COS-1 [7]) | inhibition (COS-1 [8]) | IC50 (COS-1 [9]) [µM] | inhibition (COS-1 [10]) | inhibition (COS-1 [11]) | inhibition (COS-1 [12]) | inhibition (COS-1 [13]) | inhibition (Mus musculus [14]) [%]
1 | N=C(N)NCCC[C@@H]1NC(=O)CNC(=O)[C@H](Cc2ccc3ccccc3c2)NC(=O)[C@H](Cc2ccccc2)NC(=O)COCCOCCNC(=O)CNC(=O)[C@H](CCCNC(=N)N)NC(=O)[C@H](CCCNC(=N)N)NC1=O (cyclo([2Nal]GRRRG[AEEA]F)) | – | – | – | – | – | – | – | – | 392 | Dose-Dependent Effect | Active | Active | – | –
2 | N=C(N)NCCC[C@@H]1NC(=O)CNC(=O)[C@H](Cc2ccc3ccccc3c2)NC(=O)[C@H](Cc2ccccc2)NC(=O)COCCOCCNC(=O)[C@H](CCCCNC(=S)Nc2ccc3c(c2)C(=O)OC32c3ccc(O)cc3Oc3cc(O)ccc32)NC(=O)[C@H](CCCNC(=N)N)NC(=O)[C@H](CCCNC(=N)N)NC1=O (cyclo([2Nal]GRRRK(FITC)[AEEA]F)) | Active | Active | Active | Active | – | – | Active | Active | 312 | Dose-Dependent Effect | – | Active | Active | –
3 | N=C(N)NCCC[C@@H]1NC(=O)CNC(=O)[C@H](Cc2ccc3ccccc3c2)NC(=O)[C@H](Cc2ccccc2)NC(=O)COCCOCCNC(=O)[C@@H](CCCCNC(=S)Nc2ccc3c(c2)C(=O)OC32c3ccc(O)cc3Oc3cc(O)ccc32)NC(=O)[C@H](CCCNC(=N)N)NC(=O)[C@H](CCCNC(=N)N)NC1=O (cyclo([2Nal]GRRR[dK](FITC)[AEEA]F)) | Active | Active | Active | Active | – | – | Active | Active | 333 | Dose-Dependent Effect | – | inactive | Active | 60

More lines, main results first:

Row | Drug uptake [1] | Drug uptake [2] | Drug uptake [5] | Activity (COS-1 [6]) | Structure (SMILES) | inhibition (Mus musculus [3]) | inhibition (COS-1 [4]) | Activity (COS-1 [7]) | inhibition (COS-1 [8]) | IC50 (COS-1 [9]) [µM] | inhibition (COS-1 [10]) | inhibition (COS-1 [11]) | inhibition (COS-1 [12]) | inhibition (COS-1 [13]) | inhibition (Mus musculus [14]) [%]
4 | Not Active | Not Active | Active | – | N=C(N)NCCC[C@H](NC(=O)CNC(=O)[C@H](Cc1ccc2ccccc2c1)NC(=O)[C@@H](N)Cc1ccccc1)C(=O)N[C@@H](CCCNC(=N)N)C(=O)N[C@@H](CCCNC(=N)N)C(=O)N[C@@H](CCCCNC(=S)Nc1ccc2c(c1)C(=O)OC21c2ccc(O)cc2Oc2cc(O)ccc21)C(=O)NCCOCCOCC(=O)O (H-F[2Nal]GRRRK(FITC)[AEEA]-OH) | inactive | inactive | – | – | – | – | – | – | – | –
5 | Active | Active | Active | inactive | O=C(O)CC[C@@H]1NC(=O)CNC(=O)[C@H](Cc2ccc3ccccc3c2)NC(=O)[C@H](Cc2ccccc2)NC(=O)COCCOCCNC(=O)[C@H](CCCCNC(=S)Nc2ccc3c(c2)C(=O)OC32c3ccc(O)cc3Oc3cc(O)ccc32)NC(=O)[C@H](CCC(=O)O)NC(=O)[C@H](CCC(=O)O)NC1=O (cyclo([2Nal]GEEEK(FITC)[AEEA]F)) | inactive | inactive | inactive | inactive | – | – | – | – | – | –
6 | Active | Active | Active | – | N=C(N)NCCC[C@@H]1NC(=O)CNC(=O)CNC(=O)CNC(=O)COCCOCCNC(=O)[C@H](CCCCNC(=S)Nc2ccc3c(c2)C(=O)OC32c3ccc(O)cc3Oc3cc(O)ccc32)NC(=O)[C@H](CCCNC(=N)N)NC(=O)[C@H](CCCNC(=N)N)NC1=O (cyclo([AEEA]GGGRRRK(FITC))) | inactive | inactive | – | – | – | – | – | – | – | –
